Assay results taken from article PMC10685179 (RSC Advances, 2023).
In brackets after ≈: the same amount, converted by molar mass. Blank lines part the entries; values can stand above or below the molecule they belong to.

Tests used:
E. faecalis KA247 [1] = test: Agar well-diffusion, inhibition zone; assay type: cell-based, Enterococcus faecalis; details: for zone of inhibition at 10 µM: Enterococcus faecalis, KA247, read-out: Average diameter of inhibition zone (ZI)
Procedure, shortened: (§1)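 Clinical MDR isolates from complicated UTI patients. Suspensions were made in Tryptic Soya and Sabouraud broths from subcultures on Tryptic Soya and Sabouraud agar plates. Agar well diffusion followed CLSI guidelines, with test compounds applied at 10 μM in DMSO. Fosfomycin and fluconazole were positive controls and DMSO the negative control. Zone diameters were read in mm, in triplicate.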

S. aureus KA112 [2] = test: Agar well-diffusion, inhibition zone; assay type: cell-based, Staphylococcus aureus; details: for zone of inhibition at 10 µM: Staphylococcus aureus, KA112, read-out: Average diameter of inhibition zone (ZI)
Procedure, shortened: as §1

E. coli KA780 [3] = test: Agar well-diffusion, inhibition zone; assay type: cell-based, Escherichia coli; details: for zone of inhibition at 10 µM: Escherichia coli, KA780, read-out: Average diameter of inhibition zone (ZI)
Procedure, shortened: as §1

P. mirabilis KA320 [4] = test: Agar well-diffusion, inhibition zone; assay type: cell-based, Proteus mirabilis; details: for zone of inhibition at 10 µM: Proteus mirabilis, KA320, read-out: Average diameter of inhibition zone (ZI)
Procedure, shortened: as §1

C. albicans KA205 [5] = test: Agar well-diffusion, inhibition zone; assay type: cell-based, Candida albicans; details: for zone of inhibition at 10 µM: Candida albicans, KA205, read-out: Average diameter of inhibition zone (ZI)
Procedure, shortened: as §1

C. tropicalis KA205 [6] = test: Agar well-diffusion, inhibition zone; assay type: cell-based, Candida tropicalis; details: for zone of inhibition at 10 µM: Candida tropicalis, KA205, read-out: Average diameter of inhibition zone (ZI)
Procedure, shortened: as §1

E. faecalis KA247 [7] = test: Broth microdilution MIC and MBC; assay type: cell-based; details: Enterococcus faecalis, KA247, 24 h
S. aureus KA112 [8] = test: Broth microdilution MIC and MBC; assay type: cell-based; details: Staphylococcus aureus; for MIC: KA112, 24 h; for MBC: KA112, read-out: MBC/MIC
E. coli KA780 [9] = test: Broth microdilution MIC and MBC; assay type: cell-based; details: Escherichia coli; for MIC: KA780, 24 h; for MBC: KA780, read-out: MBC/MIC
P. mirabilis KA320 [10] = test: Broth microdilution MIC and MBC; assay type: cell-based; details: Proteus mirabilis; for MIC: KA320, 24 h; for MBC: KA320, read-out: MBC/MIC
C. albicans KA205 [11] = test: Broth microdilution MIC and MFC; assay type: cell-based; details: Candida albicans; for MIC: KA205, 24 h; for MFC: KA205, read-out: MFC/MIC
C. tropicalis KA205 [12] = test: Broth microdilution MIC and MFC; assay type: cell-based; details: Candida tropicalis; for MIC: KA205, 24 h; for MFC: KA205, read-out: MFC/MIC
fungal isolates [13] = test: Broth microdilution MIC/MFC, fungal panel; assay type: cell-based
E. faecalis KA247 [14] = test: Checkerboard microdilution synergy with fosfomycin; assay type: cell-based, Enterococcus faecalis
S. aureus KA112 [15] = test: Checkerboard microdilution synergy with fosfomycin; assay type: cell-based, Staphylococcus aureus
E. coli KA780 [16] = test: Checkerboard microdilution synergy with fosfomycin; assay type: cell-based, Escherichia coli
P. mirabilis KA320 [17] = test: Checkerboard microdilution synergy with fosfomycin; assay type: cell-based, Proteus mirabilis
C. tropicalis KA205 [18] = test: Checkerboard microdilution synergy with fluconazole; assay type: cell-based, Candida tropicalis
MDR microbial isolates = test: Time-kill kinetics, whole panel; assay type: cell-based; details: all pathogenic isolates
Procedure, shortened: (§2)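 Untreated organisms served as controls. Bacteria were sampled at 0, 2, 4, 6, 8, 12, 18 and 24 h, and fungi at 0, 2, 4, 6, 8, 18, 24 and 48 h. Counts were made by plate count and plotted as log10 CFU mL−1 versus time.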

bacterial isolates = test: Time-kill kinetics, bacterial isolates; assay type: cell-based; details: at MIC
Procedure, shortened: as §2

fungal isolates [19] = test: Time-kill kinetics, fungal isolates; assay type: cell-based; details: at MIC
Procedure, shortened: as §2

[20] = test system: fosfomycin-resistant (FO-R) E. coli KA780; test: SEM of outer membrane integrity; assay type: cell-based; details: at MIC, compared with DMSO
[21] = test system: BNL: mouse normal liver cells; test: SRB cytotoxicity assay on normal cells; assay type: cell-based
Procedure, shortened: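 Mouse normal liver BNL cells were grown in DMEM with 10% heat-inactivated FBS, penicillin and streptomycin, at 37 °C in 5% CO2. […] SRB assay: 10% TCA fixation at 4 °C for 1 h, 0.4% SRB for 10 min at room temperature, 1% acetic acid washes, 10 mM Tris solubilisation, absorbance at 540 nm. Mean of three, with SD.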

E. coli MurA enzyme = E. coli MurA enzyme (Escherichia coli, UniProt P0A749); test: MurA enzyme inhibition assay; assay type: biochemical
[22] = Physical and chemical stability after gamma irradiation; assay type: physicochemical; details: gamma radiation 3.0 kGy to 20.0 kGy
Procedure, shortened: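 Compound powders in sterile tubes were irradiated by a 60Co source at 3.0, 5.0, 7.0, 10.0, 15.0 and 20.0 kGy, at a dose rate of 0.9 kGy h−1. Non-irradiated and irradiated samples were checked for physical and chemical changes by UV-VIS spectrophotometry at 560 nm.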

[23] = 10 μM (DMSO), mean of three ± SEM

E. coli MurA enzyme, sequence (P0A749 whole entry): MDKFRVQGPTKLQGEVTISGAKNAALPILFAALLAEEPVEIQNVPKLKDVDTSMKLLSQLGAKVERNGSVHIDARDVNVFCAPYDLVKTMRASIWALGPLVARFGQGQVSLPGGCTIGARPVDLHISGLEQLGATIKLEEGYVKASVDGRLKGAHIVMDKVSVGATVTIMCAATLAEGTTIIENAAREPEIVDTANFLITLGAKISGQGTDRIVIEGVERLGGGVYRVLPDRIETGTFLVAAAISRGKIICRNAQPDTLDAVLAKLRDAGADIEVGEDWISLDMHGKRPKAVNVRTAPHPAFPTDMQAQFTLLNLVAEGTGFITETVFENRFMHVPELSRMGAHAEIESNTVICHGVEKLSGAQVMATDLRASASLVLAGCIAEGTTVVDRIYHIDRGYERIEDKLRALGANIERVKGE

MIC (E. faecalis KA247 [7]): 8 mg/L (≈ 23.7 µM) | MIC (S. aureus KA112 [8]): 8 mg/L (≈ 23.7 µM) | MIC (E. coli KA780 [9]): 4 mg/L (≈ 11.9 µM) | MIC (P. mirabilis KA320 [10]): 8 mg/L (≈ 23.7 µM) | MIC (C. albicans KA205 [11]): 1 mg/L (≈ 2.96 µM) | MIC (C. tropicalis KA205 [12]): 1 mg/L (≈ 2.96 µM)
Compound: Nc1nc2c(-c3ccc([N+](=O)[O-])cc3)nn(-c3ccccc3)c2s1 [Compound 2, 3-(4-nitrophenyl)-1-phenyl-1H-pyrazolo[4,3-d]thiazol-5-amine]
zone of inhibition at 10 µM (E. faecalis KA247 [1]): 17 mm | zone of inhibition at 10 µM (S. aureus KA112 [2]): 17 ± 0.39 mm | zone of inhibition at 10 µM (E. coli KA780 [3]): 17 ± 0.62 mm | zone of inhibition at 10 µM (P. mirabilis KA320 [4]): 16 ± 0.79 mm | zone of inhibition at 10 µM (C. albicans KA205 [5]): 17 ± 0.16 mm | zone of inhibition at 10 µM (C. tropicalis KA205 [6]): 16 ± 0.63 mm | MBC (S. aureus KA112 [8]): 0.5 mg/L (≈ 1.48 µM) | MBC (E. coli KA780 [9]): 0.5 mg/L (≈ 1.48 µM) | MBC (P. mirabilis KA320 [10]): 1 mg/L (≈ 2.96 µM) | MFC (C. albicans KA205 [11]): 0.5 mg/L (≈ 1.48 µM) | MFC (C. tropicalis KA205 [12]): 2 mg/L (≈ 5.93 µM)

MIC (E. faecalis KA247 [7]): 2 mg/L (≈ 3.34 µM) | MIC (S. aureus KA112 [8]): 1 mg/L (≈ 1.67 µM) | MIC (E. coli KA780 [9]): 1 mg/L (≈ 1.67 µM) | MIC (P. mirabilis KA320 [10]): 2 mg/L (≈ 3.34 µM) | MIC (C. albicans KA205 [11]): 1 mg/L (≈ 1.67 µM) | MIC (C. tropicalis KA205 [12]): 1 mg/L (≈ 1.67 µM)
Compound: CCOP(=O)(OCC)C(Nc1nc2c(-c3ccc([N+](=O)[O-])cc3)nn(-c3ccccc3)c2s1)c1ccc(Cl)cc1 (centres unmarked) [Compound 3, Diethyl((4-chlorophenyl)((3-(4-nitrophenyl)-1-phenyl-1H-pyrazolo[4,3-d]thiazol-5-yl)amino)methyl)phosphonate]
zone of inhibition at 10 µM (E. faecalis KA247 [1]): 18 ± 0.05 mm | zone of inhibition at 10 µM (S. aureus KA112 [2]): 18 ± 0.31 mm | zone of inhibition at 10 µM (E. coli KA780 [3]): 19 ± 0.14 mm | zone of inhibition at 10 µM (P. mirabilis KA320 [4]): 17 ± 0.71 mm | zone of inhibition at 10 µM (C. albicans KA205 [5]): 17 ± 0.88 mm | zone of inhibition at 10 µM (C. tropicalis KA205 [6]): 17 ± 0.48 mm | MBC (S. aureus KA112 [8]): 2 mg/L (≈ 3.34 µM) | MBC (E. coli KA780 [9]): 1 mg/L (≈ 1.67 µM) | MBC (P. mirabilis KA320 [10]): 1 mg/L (≈ 1.67 µM) | MFC (C. albicans KA205 [11]): 1 mg/L (≈ 1.67 µM) | MFC (C. tropicalis KA205 [12]): 0.5 mg/L (≈ 0.836 µM) | MFC (fungal isolates [13]): 0.5 to 1 mg/L (≈ 0.836 to 1.67 µM)

Compound: O=[N+]([O-])c1ccc(-c2nn(-c3ccccc3)c3sc(NC(c4cccs4)P(=O)(Oc4ccccc4)Oc4ccccc4)nc23)cc1 (centres unmarked) [Compound 6a, Diphenyl(((3-(4-nitrophenyl)-1-phenyl-1H-pyrazolo[4,3-d]thiazol-5-yl)amino)(thiophen-2-yl)methyl)phosphonate]
zone of inhibition at 10 µM (E. faecalis KA247 [1]): 18 ± 0.74 mm | zone of inhibition at 10 µM (S. aureus KA112 [2]): 19 mm | zone of inhibition at 10 µM (E. coli KA780 [3]): 19 ± 0.66 mm | zone of inhibition at 10 µM (P. mirabilis KA320 [4]): 18 ± 0.5 mm | zone of inhibition at 10 µM (C. albicans KA205 [5]): 20 ± 0.89 mm | zone of inhibition at 10 µM (C. tropicalis KA205 [6]): 20 ± 0.2 mm | MIC (E. faecalis KA247 [7]): 2 mg/L (≈ 3 µM) | MIC (S. aureus KA112 [8]): 1 mg/L (≈ 1.5 µM) | MBC (S. aureus KA112 [8]): 1 mg/L (≈ 1.5 µM) | MIC (E. coli KA780 [9]): 1 mg/L (≈ 1.5 µM) | MBC (E. coli KA780 [9]): 0.5 mg/L (≈ 0.751 µM) | MIC (P. mirabilis KA320 [10]): 2 mg/L (≈ 3 µM) | MBC (P. mirabilis KA320 [10]): 1 mg/L (≈ 1.5 µM) | MIC (C. albicans KA205 [11]): 0.5 mg/L (≈ 0.751 µM) | MFC (C. albicans KA205 [11]): 0.5 mg/L (≈ 0.751 µM) | MIC (C. tropicalis KA205 [12]): 0.5 mg/L (≈ 0.751 µM) | MFC (C. tropicalis KA205 [12]): 1 mg/L (≈ 1.5 µM)

Compound: O=[N+]([O-])c1ccc(-c2nn(-c3ccccc3)c3sc(NC(c4ccccc4O)P(=O)(Oc4ccccc4)Oc4ccccc4)nc23)cc1 (centres unmarked) [Compound 5a, Diphenyl((2-hydroxyphenyl)((3-(4-nitrophenyl)-1-phenyl-1H-pyrazolo[4,3-d]thiazol-5-yl)amino)methyl)phosphonate]
Average diameter of inhibition zone (ZI) (E. faecalis KA247 [1]; [23]): 24 ± 0.20 mm | Average diameter of inhibition zone (ZI) (S. aureus KA112 [2]; [23]): 24 ± 0.51 mm | Average diameter of inhibition zone (ZI) (E. coli KA780 [3]; [23]): 25 ± 0.28 mm | Average diameter of inhibition zone (ZI) (P. mirabilis KA320 [4]; [23]): 23 ± 0.44 mm | Average diameter of inhibition zone (ZI) (C. albicans KA205 [5]; [23]): 22 ± 0.76 mm | Average diameter of inhibition zone (ZI) (C. tropicalis KA205 [6]; [23]): 22 ± 0.43 mm | MIC (E. faecalis KA247 [7]): 0.125 mg/L (≈ 0.185 µM) | MIC (S. aureus KA112 [8]): 0.06 mg/L (≈ 0.0888 µM) | MBC (S. aureus KA112 [8]): 0.5 mg/L (≈ 0.74 µM) | MIC (E. coli KA780 [9]): 0.06 mg/L (≈ 0.0888 µM) | MBC (E. coli KA780 [9]): 0.5 mg/L (≈ 0.74 µM) | MIC (P. mirabilis KA320 [10]): 0.125 mg/L (≈ 0.185 µM) | MBC (P. mirabilis KA320 [10]): 0.5 mg/L (≈ 0.74 µM) | MIC (C. albicans KA205 [11]): 0.125 mg/L (≈ 0.185 µM) | MFC (C. albicans KA205 [11]): 0.5 mg/L (≈ 0.74 µM) | MIC (C. tropicalis KA205 [12]): 0.125 mg/L (≈ 0.185 µM) | MFC (C. tropicalis KA205 [12]): 1 mg/L (≈ 1.48 µM) | combination effect (E. faecalis KA247 [14]): S (FICI ≤ 0.5 (synergism)) | Fractional inhibitory concentration index (ΣFICI) (E. faecalis KA247 [14]; combination with fosfomycin): 0.5 | combination effect (S. aureus KA112 [15]): S (FICI ≤ 0.5 (synergism)) | Fractional inhibitory concentration index (ΣFICI) (S. aureus KA112 [15]; combination with fosfomycin): 0.25 | combination effect (E. coli KA780 [16]): S (FICI ≤ 0.5 (synergism)) | Fractional inhibitory concentration index (ΣFICI) (E. coli KA780 [16]; combination with fosfomycin): 0.25 | combination effect (P. mirabilis KA320 [17]): S (FICI ≤ 0.5 (synergism)) | Fractional inhibitory concentration index (ΣFICI) (P. mirabilis KA320 [17]; combination with fosfomycin): 0.5 | combination effect (C. tropicalis KA205 [18]): S (FICI ≤ 0.5 (synergism)) | Fractional inhibitory concentration index (ΣFICI) (C. tropicalis KA205 [18]; combination with fluconazole): 0.5 | microbial reduction relative to the initial inoculum (MDR microbial isolates): ≥ 3 log10 | time of maximum killing rate (bacterial isolates): 6 h | time of maximum killing rate / maximum reduction in cell counts (fungal isolates [19]): 16 h | effect on outer membrane (SEM image) [20]: perturbation in the membrane and distinct ruptures of the OM integrity | IC50 [21]: > 100 µM | IC50 (E. coli MurA enzyme; IC50, preincubation 0 min): 41 µM | IC50 (E. coli MurA enzyme; IC50, preincubation 10 min): 3.8 µM | remaining activity at 100 µM (E. coli MurA enzyme; read-out: RA (residual activity), at 100 μM, preincubation 10 min): 0% | physical changes (odor, color, clarity, solubility, and form) after irradiation [22]: no changes occurred | stability of the chemical structure after irradiation ([22]; UV-VIS spectrophotometer): confirmed the stability of the chemical structure
